Data set [1] has as its system influenza virus strain A/PR/8/34 (H1N1). Briefly: organism not typed. Format: cell-based, Influenza A virus (IVA). The settings on record: for SI (selectivity index, CC50/EC50): Influenza A virus, MDCK cells.
Data set [2] relates to parainfluenza type 3 strain v2932. Briefly: microbe, parasite or virus in culture. Format: cell-based, Human parainfluenza virus type 3 (PIV-3). The conditions noted are these: for SI (selectivity index, CC50/EC50): PIV-3, HEp-2 cells.
The test system of data set [3] is respiratory syncytial virus A2. The experiment in a line: Antiviral activity against respiratory syncytial virus in HEp-2 culture. Format: cell-based, Human respiratory syncytial virus (RSV). The settings on record: for SI (selectivity index, CC50/EC50): RSV, HEp-2 cells. In outline:
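HEp-2 monolayers infected with 10-fold dilutions (10–1–10–7) of RSV A2. Test compound was pre-applied 1 h in 3-fold dilutions, starting from the CC50-level concentration made from a 2000 µg/mL DMSO stock. It was re-added at double concentration with virus for 1 h, then washed out and re-applied for 6 days at 37°C, 5% CO2. Read-out was acetone-fixed cell-ELISA (TMB, OD 450 nm), with Reed–Muench titers.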

A short description of data set [4]: Cytotoxicity measurement. Format: cell-based. The conditions noted are these: dog, MDCK cells. In outline:
(§1)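 Test compound was diluted 2-fold in medium from 2000 µg/mL DMSO stocks and applied to washed monolayers for 24 h at 37°C, 5% CO2. Cells were PBS-washed, then given MTT ([…] in medium) for 1.5 h. The product was dissolved in 96% ethanol and OD read at 535 nm. CC50 was derived from the data by curve analysis.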

Data set [5] in a line: Cytotoxicity measurement. Format: cell-based. The conditions noted are these: human, HEp-2 cells. In outline:
as §1

For data set [6], the system named is broad spectrum of enveloped viruses. The conditions noted are these: cited from earlier work.
The test system of a further data set is MDCK cell culture. The experiment in a line: Cytotoxicity measurement. Format: cell-based. In outline:
as §1

The next data set has as its system HEp-2 culture. The experiment in a line: Cytotoxicity measurement. Format: cell-based. The settings on record: for CC50: MTT, 24 h. In outline:
as §1

The nature of another data set: Solubility. Format: physicochemical.
In another data set the test system is herpes simplex type 1. The conditions noted are these: cited from earlier work.
For another data set, the system named is tick-borne encephalitis. The settings on record: cited from earlier work.
The mark [7] stands for this setting: human respiratory syncytial virus, HEp-2.

Usually EC50 stands for the concentration at which the effect is half-maximal. The low end stands for a more potent agent, the high end for a less potent agent. Usually CC50 stands for the concentration at which the toxic effect on the cells reaches its halfway point. A high value points to lower toxicity to the cells.

`O=c1[nH]c(=O)n([C@H]2C[C@H](O)[C@@H](CO)O2)cc1C#Cc1ccc2c3cccc4cccc(c5cccc1c52)c43` [dUY11 (I), 5-(perylen-3-ylethynyl)-2′-deoxy-uridine]: the “SI (selectivity index, CC50/EC50)” value in [1] stood at 180; in [2] it was 270; in [3], 330. For the same compound, the EC50 in data set [1] (MDCK) was found to be 2.7 ± 0.7 µM; in [2] (Human respirovirus 3, HEp-2) it was 2.2 ± 0.5 µM; in data set [3] (setting [7]), 1.8 ± 0.2 µM. Besides, the CC50 at 24 h in the data set “Cytotoxicity measurement [4]” turned out to be 492 ± 56 µM; in the data set “Cytotoxicity measurement [5]” it was 598 ± 44 µM. The “antiviral activity (in words)” value in [6] was “highly active”.
For the compound `O=c1[nH]c(=O)n([C@@H]2O[C@H](CO)[C@@H](O)[C@@H]2O)cc1C#Cc1ccc2c3cccc4cccc(c5cccc1c52)c43` [aUY11 (II), 5-(perylen-3-ylethynyl)-arabino-uridine], the results for the EC50 in data set [1] (Influenza A virus A/PR/8/34 (H1N1) in MDCK cells), in data set [2] (PIV-3 strain v2932 in HEp-2 cells) and in data set [3] (RSV A2 in HEp-2 cells) were 5.2 ± 0.4 µM, 1.3 ± 0.3 µM and 2.3 ± 0.1 µM, respectively. Besides, the CC50 with MDCK cell culture (MDCK cell culture (IVA columns), MTT, 24 h) was determined as 894 ± 23 µM; with HEp-2 culture (HEp-2 culture (PIV-3 columns)), 998 ± 59 µM; in the data set with HEp-2 culture (HEp-2 culture (RSV columns)), 998 ± 59 µM. Further, the “antiviral activity (in words)” value in data set [6] is recorded as “highly active”.
On to `O=c1[nH]c(=O)n([C@@H]2O[C@H](CO)[C@@H](O)[C@H]2O)cc1C#Cc1ccc2c3cccc4cccc(c5cccc1c52)c43` [rUY11 (IV), 5-(Perylen-3-ylethynyl)uridine], for which the “SI (selectivity index, CC50/EC50)” value in data set [1] was found to be 100; in data set [2], 210; in [3], 84. Moreover, the EC50 in data set [1] (MDCK) was 6.4 ± 1.2 µM; in data set [2] (Human respirovirus 3, HEp-2) it was 2.9 ± 0.4 µM; in [3] (setting [7]) it was 7.1 ± 0.2 µM. In addition, the values for the CC50 at 24 h in “Cytotoxicity measurement [4]” and in “Cytotoxicity measurement [5]” were 658 ± 34 µM and 599 ± 23 µM, respectively. Further, in “Solubility” (DMSO), the “solubility in DMSO” value was “fairly soluble”. For the same compound, the solubility in water result in “Solubility” (water) is “only slightly soluble”.
On to `CC(C)(C)C(=O)OCn1c(=O)c(C#Cc2ccc3c4cccc5cccc(c6cccc2c63)c54)cn(CC(=O)O)c1=O` [cm1pUY11 (III), 1-carboxymethyl-3-pivaloyloxymethyl-5-(perylen-3-ylethynyl)uracil], for which the “SI (selectivity index, CC50/EC50)” value was 68 in data set [1], 10 in [2] and 24 in [3]. Further, the EC50 came out at 0.5 ± 0.02 µM in data set [1] (MDCK); 4.3 ± 0.2 µM in [2] (Human respirovirus 3, HEp-2); 1.9 ± 0.1 µM in [3] (setting [7]). Moreover, the CC50 at 24 h in the data set “Cytotoxicity measurement [4]” stood at 34 ± 1.9 µM; in the data set “Cytotoxicity measurement [5]”, 45 ± 3.4 µM. Further, the “cytotoxic properties (in words)” value is “significantly more pronounced cytotoxic properties” with MDCK cell culture (MDCK cell culture, compared with the other three compounds) and “significantly more pronounced cytotoxic properties” in the data set on HEp-2 culture (HEp-2 cell culture, compared with the other three compounds). For the same compound, the “antiviral activity (in words)” value with herpes simplex type 1 and with tick-borne encephalitis was “activity” throughout.

The values are drawn from article PMC7305479 (Russian Journal of Bioorganic Chemistry, 2020).
